Data reported in ChEMBL document CHEMBL1157510, “Bioactive cembrane diterpenoids of Anisomeles indica” (J Nat Prod, 2008).
Activity calls are given as the source filed them. The calls are words filed in the database; no cut-off is given here.

What was measured:
Platelet [1] = assay: Inhibition of collagen-induced human platelet aggregation by light transmission aggregometer; assay type: functional, cell-based
Method in brief: (§1)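 Human platelet suspension was preincubated with DMSO or compound at 37 °C for 3 min, stirring at 1200 rpm, before the activator was added. Aggregation was followed turbidimetrically in a light-transmission aggregometer.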

[2] = (§2) Cytotoxicity against human Hep3B cells after 3 days by MTT assay; assay type: functional, cell-based, Hep 3B2; details: 72 h
Method in brief: (§3)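 Freshly trypsinized cells were seeded at 5000-10 000 per well, and compounds were added from DMSO stocks. After 3 days of culture, attached cells were given MTT (0.5 mg/mL, 1 h) and then solubilized in DMSO. Absorbance was read at 550 nm. IC50 is the concentration that cut cell growth by 50%. Values are the mean of two to three separate experiments, each in triplicate.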

MCF7 = assay: Cytotoxicity against human MCF7 cells after 3 days by MTT assay; assay type: functional, cell-based; details: for IC50: MCF7, 72 h; method in brief: as §3
Platelet [3] = assay: Inhibition of thrombin-induced human platelet aggregation by light transmission aggregometer; assay type: functional, cell-based; method in brief: as §1
MDA-MB-231 = assay: Cytotoxicity against human MDA-MB-231 cells after 3 days by MTT assay; assay type: functional, cell-based; details: for IC50: MDA-MB-231, 72 h; method in brief: as §3
A549 = assay: Cytotoxicity against human A549 cells after 3 days by MTT assay; assay type: functional, cell-based; details: for IC50: A549, 72 h; method in brief: as §3
HepG2 = assay: Cytotoxicity against human HepG2 cells after 3 days by MTT assay; assay type: functional, cell-based; details: for IC50: HepG2, 72 h; method in brief: as §3
Hep 3B2 = assay: as §2; assay type: functional, cell-based; method in brief: as §3

| IC50 (Platelet [1]) [µM] | IC50 (Platelet [3]) [µM] | SMILES | Activity (Platelet [1]) | IC50 [2] [µM] | IC50 (MCF7) [µM] | Activity (Platelet [3]) | IC50 (MDA-MB-231) [µM] | IC50 (A549) [µM] | IC50 (HepG2) [µM] | Activity (Hep 3B2) | Activity (MCF7) | Activity (MDA-MB-231) | Activity (A549) | Activity (HepG2) |
| --- | --- | --- | --- | --- | --- | --- | --- | --- | --- | --- | --- | --- | --- | --- |
| 41.9 | > 100 | C=C1CC[C@@H]2C(=C)C(=O)O[C@H]2/C=C(\C)C[C@@H]2C=C(CC[C@H]1O)C(=O)O2 | – | – | – | – | – | – | – | inactive | inactive | inactive | inactive | inactive |
| > 100 | 20 | C=C1C(=O)O[C@H]2/C=C(\C)C[C@@H]3C=C(C/C=C/[C@@](C)(O)CC[C@H]12)C(=O)O3 | – | > 10 | > 10 | – | > 10 | 9.9 | 10 | – | – | – | – | – |
| > 100 | 4.8 | C=C1C(=O)O[C@H]2/C=C(\C)C[C@@H]3C=C(CC[C@H]4O[C@@]4(C)CC[C@H]12)C(=O)O3 | – | 9.3 | > 10 | – | > 10 | 8.8 | 10 | – | – | – | – | – |
| 19.7 | > 100 | C=C1C(=O)O[C@H]2/C=C(\C)C[C@@H]3C=C(CC/C=C(\C)CC[C@H]12)C(=O)O3 | – | 7.4 | 9.5 | – | 9.5 | 9.6 | 10 | – | – | – | – | – |

Continued, compound first:

| SMILES | IC50 (Platelet [1]) [µM] | IC50 (Platelet [3]) [µM] | Activity (Platelet [1]) | IC50 [2] [µM] | IC50 (MCF7) [µM] | Activity (Platelet [3]) | IC50 (MDA-MB-231) [µM] | IC50 (A549) [µM] | IC50 (HepG2) [µM] | Activity (Hep 3B2) | Activity (MCF7) | Activity (MDA-MB-231) | Activity (A549) | Activity (HepG2) |
| --- | --- | --- | --- | --- | --- | --- | --- | --- | --- | --- | --- | --- | --- | --- |
| C=C1CC[C@H]2C(=C)C(=O)O[C@@H]2/C=C(\C)C[C@H]2C=C(CCC1=O)C(=O)O2 | – | – | inactive | > 10 | > 10 | inactive | 9.8 | > 10 | 10 | – | – | – | – | – |
| CC(=O)Oc1ccccc1C(=O)O [ASPIRIN] | 153 | > 100 | – | – | – | – | – | – | – | – | – | – | – | – |
| C=C1C(=O)O[C@H]2/C=C(\C)C[C@@H]3C=C(CC[C@@H](OO)C(=C)CC[C@H]12)C(=O)O3 | – | – | inactive | – | – | inactive | – | – | – | inactive | inactive | inactive | inactive | inactive |
| C=C1C(=O)O[C@H]2/C=C(\C)C[C@@H]3C=C(C/C=C/[C@@](C)(OO)CC[C@H]12)C(=O)O3 | > 100 | 11.9 | – | – | – | – | – | – | – | inactive | inactive | inactive | inactive | inactive |
| COc1cccc2c1C(=O)c1c(O)c3c(c(O)c1C2=O)C[C@@](O)(C(=O)CO)C[C@@H]3O[C@H]1C[C@H](N)[C@H](O)[C@H](C)O1 [DOXORUBICIN] | – | – | – | 0.48 | – | – | 0.07 | 0.4 | 0.82 | – | – | – | – | – |
